Laboratory results: paper PMC7925372 (Journal of thrombosis and haemostasis : JTH, 2021)
Residue numbers refer to the chain shown, from its start.

Legend:
warfarin-resistant rats = conditions: cited from earlier work
[1] = cited from earlier work
[2] = tested on: VKD carboxylation in UBIAD1-knockout FIXgla-PC/HEK293 cells; test: VKD carboxylation in UBIAD1-knockout FIXgla-PC/HEK293 reporter cells; assay type: cell-based, human; conditions: increasing concentrations, 24 hours
[3] = tested on: VKD carboxylation of reporter-protein FIXgla-PC in FIXgla-PC/HEK293 cells; assay type: cell-based, human; conditions: 24 hours
Procedure, shortened: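 FIXgla-PC/HEK293 cells are HEK293 cells stably expressing protein C whose Gla domain is swapped for factor IX's. They were cultured 24 h with test compound, either fixed at 1 μM or at increasing concentrations, as carboxylation substrate. FIXgla-PC carboxylation efficiency was measured by ELISA directly on culture medium. Activity was expressed relative to vitamin K1 set at 100%. Background activity comes from residual K vitamins in fetal bovine serum.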

[4] = tested on: VKD carboxylation of FIXgla-PC in FIXgla-PC/HEK293 cells (KO as substrate); test: Inhibition of VKD carboxylation in FIXgla-PC/HEK293 cells with 5 μM KO; assay type: cell-based, human
wild-type VKOR = test: Inhibition potency of VKAs on VKOR transiently expressed in DGKO reporter cells; assay type: cell-based, human
VKOR A26P = biological target: T1, VKOR A26P (Homo sapiens, UniProt Q9BQB6, A26P); test: Inhibition potency of VKAs on VKOR mutation expressed in DGKO reporter cells; assay type: cell-based
T1 sequence (Q9BQB6 1-163 A26P): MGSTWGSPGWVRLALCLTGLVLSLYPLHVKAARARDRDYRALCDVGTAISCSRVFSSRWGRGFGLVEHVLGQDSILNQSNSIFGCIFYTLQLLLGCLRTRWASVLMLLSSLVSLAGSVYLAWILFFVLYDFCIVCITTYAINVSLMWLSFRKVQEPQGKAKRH

VKOR F55A = biological target: T2, VKOR F55A (Homo sapiens, UniProt Q9BQB6, F55A); test: as above; assay type: cell-based
T2 sequence (Q9BQB6 1-163 F55A): T1 sequence (Q9BQB6 1-163 A26P) with P26A, F55A

VKOR W59R = biological target: T3, VKOR W59R (Homo sapiens, UniProt Q9BQB6, W59R); test: as above; assay type: cell-based; conditions: read-out: IC50 ± standard deviation, 5 μM KO, 24 hours
T3 sequence (Q9BQB6 1-163 W59R): T1 sequence (Q9BQB6 1-163 A26P) with P26A, W59R

VKOR L128R = biological target: T4, VKOR L128R (Homo sapiens, UniProt Q9BQB6, L128R); test: as above; assay type: cell-based; conditions: read-out: IC50 ± standard deviation, 5 μM KO, 24 hours
T4 sequence (Q9BQB6 1-163 L128R): T1 sequence (Q9BQB6 1-163 A26P) with P26A, L128R

VKOR Y139F = biological target: T5, VKOR Y139F (Homo sapiens, UniProt Q9BQB6, Y139F); test: as above; assay type: cell-based; conditions: read-out: IC50 ± standard deviation, 5 μM KO, 24 hours
T5 sequence (Q9BQB6 1-163 Y139F): T1 sequence (Q9BQB6 1-163 A26P) with P26A, Y139F

[5] = tested on: vitamin K reductase (DGKO reporter cells); assay type: cell-based, human; conditions: increasing concentrations
HEK293 reporter cells = test: Cell viability assay in reporter cells; assay type: cell-based, human; conditions: corresponding concentrations of the carboxylation assay
[6] = tested on: KO reductase (reduction of KO to vitamin K1); test: HPLC-based KO reductase activity in GGCX-knockout HEK293 cells; assay type: cell-based, human; conditions: GGCX-knockout HEK293, 10 μM KO, 10 μM compound, 6 hours
Procedure, shortened: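 GGCX-knockout FIXgla-PC/HEK293 cells (CRISPR-Cas9) were incubated 6 h in medium with 10 μM KO, with or without 10 μM test compound; DMSO-treated cells served as control. K vitamins were extracted from the cells and analysed by reversed-phase HPLC. KO reductase activity was scored as vitamin K1 formed, with vitamin E acetate as standard.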

vitamin K reductase = test: HPLC-based vitamin K reductase activity; assay type: cell-based, human; conditions: DGKO cells, 10 μM vitamin K1, 10 μM compound, 6 hours
Procedure, shortened: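 Reporter cells lacking endogenous VKOR and VKORL (TALEN double knockout) were cultured 6 h with 10 μM vitamin K1, with or without 10 μM test compound; DMSO was the control. Cellular K vitamins were extracted for reversed-phase HPLC. Unstable KH2 was not measured; reduction was coupled to epoxidation, and activity was read as KO produced.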

GGCX = test: In vitro vitamin K epoxidation activity assay with GGCX enriched microsomes; assay type: biochemical; conditions: FLEEL, FIX-propeptide, KH2, 100 μM compound
[7] = tested on: VKD carboxylation of FIXgla-PC in FIXgla-PC/HEK293 cells; assay type: cell-based, human; conditions: 3 μM inhibitor, increasing concentrations of vitamin K1, 24 hours
[8] = tested on: UBIAD1-dependent VKD carboxylation; assay type: cell-based, human; conditions: UBIAD1 transiently expressed in UBIAD1-knockout cells, increasing concentrations
Procedure, shortened: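 FIXgla-PC/HEK293 reporter cells with UBIAD1 knocked out by CRISPR-Cas9 were transiently transfected with UBIAD1 cDNA. Transfected cells were cultured with increasing concentrations of vitamin K analogue. FIXgla-PC carboxylation efficiency in the medium was then measured by ELISA, normalised to vitamin K1 as 100%.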

[9] = tested on: UBIAD1 (MK-4 production in HEK293 cells); test: Conversion of vitamin K derivatives to MK-4 in FIXgla-PC/HEK293 cells; assay type: cell-based, human; conditions: 10 μM VK-K-COT plus 5 μM warfarin, 6 hours, HPLC
[10] = tested on: naturally occurring VKOR mutations; conditions: cell-based functional study; cited from earlier work
[11] = 1 μM vitamin K derivative as substrate, FIXgla-PC/HEK293

## C/C(=C\CC1=C(Cl)C(=O)c2ccccc2C1=O)CCCC(C)CCCC(C)CCCC(C)C (stereo not shown) [Chloro-K]
warfarin-resistant rats
  anticoagulant effect in warfarin-resistant rats: effective anticoagulant
[1]
  antagonism of vitamin K: potent antagonist of vitamin K

## CC(C)=CCC/C(C)=C/CC/C(C)=C/CC/C(C)=C/CC1=C(C)C(=O)c2ccccc2C1=O [MK-4, menaquinone-4]
[2]
  support of VKD carboxylation as substrate in UBIAD1-knockout cells: can efficiently support VKD carboxylation

## CC1=C(Cc2ccccc2)C(=O)c2ccccc2C1=O [VK-M-Ben]
[3]; [11]
  carboxylation activity (vitamin K1 normalized to 100%): 3%
  carboxylation activity as substrate, in words: abolished carboxylation activity

## CC1=C(CC2=CC=CC=CC=C2)C(=O)c2ccccc2C1=O [VK-M-COT]
[3]; [11]
  carboxylation activity as substrate, in words: activity lower than the background activity (DMSO)
[3]; increasing concentrations of vitamin K derivative
  dose-response of VKD carboxylation on concentration titration: inhibitory dose-response curve
[4]; FIXgla-PC/HEK293, 5 μM KO, increasing concentrations
  inhibition of reporter-protein carboxylation, KO as substrate: inhibited reporter-protein carboxylation
[4]; IC50 ratio to warfarin, FIXgla-PC/HEK293, 5 μM KO
  inhibition potency lower than warfarin (fold): ~ 20 fold
wild-type VKOR; A26P, F55A, W59R, L128R, Y139F vs wild type
  IC50 variation between warfarin-resistant VKOR mutations and wild-type VKOR: less than 3 fold
VKOR A26P; read-out: IC50 ± standard deviation, VKOR A26P in DGKO cells, 5 μM KO, 24 hours
  IC50: 487 ± 75 nM
VKOR F55A; read-out: IC50 ± standard deviation, VKOR F55A in DGKO cells, 5 μM KO, 24 hours
  IC50: 249 ± 66 nM
VKOR W59R
  IC50: 615 ± 101 nM
VKOR L128R
  IC50: 575 ± 132 nM
VKOR Y139F
  IC50: 658 ± 54 nM
[5]
  inhibition of reporter-protein carboxylation, vitamin K1 as substrate: inhibited reporter-protein carboxylation
HEK293 reporter cells
  cytotoxicity (cell viability): not due to the cytotoxicity
[6]
  reduction of KO to vitamin K1 (HPLC): significantly decreased
Vitamin K reductase
  reduction of vitamin K (production of KO, HPLC): significantly decreased
GGCX
  GGCX vitamin K epoxidation activity: inhibits GGCX activity for vitamin K epoxidation
[7]
  reversal of inhibition of VKD carboxylation by vitamin K1: can be reversed equally with higher concentrations of vitamin K1

## CC1=CC(=O)c2ccccc2C1=O [menadione]
[2]
  support of VKD carboxylation as substrate in UBIAD1-knockout cells: unable to support reporter-protein carboxylation
[8]
  VKD carboxylation activity after re-introduction of UBIAD1: regained VKD carboxylation activity

## CC1=C(C/C=C(\C)CCC[C@H](C)CCC[C@H](C)CCCC(C)C)C(=O)c2ccccc2C1=O [vitamin K1, phylloquinone]
[2]
  support of VKD carboxylation as substrate in UBIAD1-knockout cells: can efficiently support VKD carboxylation

## CC(=O)CC(c1ccccc1)c1c(O)c2ccccc2oc1=O (stereo not shown) [warfarin, reference compound]
[4]; Homo sapiens, HEK293, 24 h, read-out: IC50 for VKD carboxylation
  IC50: 12.5 nM
wild-type VKOR; all warfarin-resistant VKOR mutations tested vs wild type
  effect of warfarin-resistant VKOR mutations on inhibition potency: up to 400 fold
VKOR A26P; A26P vs wild type
  increase of IC50 compared to wild-type VKOR: 60 fold
VKOR F55A; F55A vs wild type
  increase of IC50 compared to wild-type VKOR: 417 fold
[9]
  MK-4 epoxide in cells on VKOR inactivation: MK-4 epoxide accumulated
[7]
  reversal of inhibition of VKD carboxylation by vitamin K1: can be reversed equally with higher concentrations of vitamin K1
[10]
  variation of warfarin resistance among naturally occurring VKOR mutations: over 100 fold
